Calls of active or inactive are those of the source.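 Rule for the calls, unless noted: active = a full or partial loss of lipid-probe fluorescence in the fish gall bladder, intestine or both, judged by eye; inactive = no fluorescence loss, or compound toxic to the fish.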

The values below come from PubChem BioAssay.

Assay [1] can be described thus: inhibitors of TNFa-induced NFkB p65 translocation, primary screen, imaging, HUVEC, MLSMR starter and 10KST1 sets (AID 438;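 active = inhibition above 20% together with a positive visual image hit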;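 note: compound added about 3h40 before a 20 min TNFalpha stimulation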;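 for inhibition: signal is the nuclear over cytoplasmic p65 intensity ratio per well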). As to conditions: HUVEC TNFa-induced p65 nuclear translocation; cell count: measured here: nuclei count (cytotoxicity indicator), at 2.08 µM; inhibition: at 2 µM, stronger effect = higher value, 0% TNFa-plus-vehicle, 100% no-TNFa wells.
A short description of assay [2]: inhibitors of mutant huntingtin aggregation, primary screen, imaging, exon1htt(103Q)mCFP cells, high-content imaging (AID 483;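 active = visual image review flags a hit and inhibition of aggregation exceeds 20%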;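 note: compound exposure lasted 3 days before fixation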;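 for nuclei count: percent of the per-plate median nuclei count of sample wells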). Conditions: exon1htt(103Q)mCFP cell line, aggregate imaging, at 2 µM; inhibition of aggregation: stronger effect = higher value; nuclei count: measured here: cell count, toxicity.
The nature of assay [3]: inhibitors of E-selectin induction by TNFa, primary screen, imaging, HUVEC, immunofluorescence, MLSMR starter and 10KST1 sets (AID 487;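 active = visually confirmed hit in the image check and inhibition above 20%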;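 for inhibition: signal is fraction of cell area covered by stained E-selectin grains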;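 for nuclei count: 100% = median nuclei count of all wells on the same plate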). Conditions: HUVEC TNFalpha-induced E-selectin immunofluorescence imaging, at 2 µM; inhibition: stronger effect = higher value; nuclei count: measured here: cell number, toxicity.
In assay [4] the target is Voltage-gated potassium channel subunit beta-2 (Rattus norvegicus) (UniProt P62483). Description: KvBeta enzyme negative modulators, primary screen, biochemical, NADPH fluorescence (AID 622;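 active = fluorescence slope higher than the sample average by over 3 SD, cut at about -0.22 in these data, passing the limit was not always enough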;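 note: slope of raw intensity against log time taken from 70 to 1610 s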). Conditions: recombinant KvBeta, 4-cyanobenzaldehyde reduction, at 10 µM, stronger effect = higher value.
Chain of Voltage-gated potassium channel subunit beta-2 (Rattus norvegicus) (P62483 whole entry, looked up): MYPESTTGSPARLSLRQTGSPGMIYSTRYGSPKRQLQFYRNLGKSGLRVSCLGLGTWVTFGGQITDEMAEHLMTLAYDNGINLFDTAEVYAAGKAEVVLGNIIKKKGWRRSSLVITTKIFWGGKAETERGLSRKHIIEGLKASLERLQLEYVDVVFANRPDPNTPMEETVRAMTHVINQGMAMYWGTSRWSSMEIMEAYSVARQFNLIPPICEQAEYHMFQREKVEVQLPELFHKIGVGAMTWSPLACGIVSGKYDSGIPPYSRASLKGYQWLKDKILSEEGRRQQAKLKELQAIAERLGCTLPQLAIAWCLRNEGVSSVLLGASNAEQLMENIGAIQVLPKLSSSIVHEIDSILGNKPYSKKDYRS
The target is the same in assay [5]. Description: KvBeta positive modulators, primary screen, biochemical, NADPH fluorescence (AID 623;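 active = NADPH fluorescence slope more negative than the mean of all samples by about 3 SD, 99.7% confidence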;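 note: fluorescence intensity change per second fitted from 20 to 320 s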). As to conditions: Recombinant KvBeta, NADPH fluorescence decrease slope, 10 min; at 10 µM; stronger effect = lower value.
For assay [6], the target named is Alpha-2C adrenergic receptor (Homo sapiens) (UniProt P18825). Put plainly: modulators of alpha2C/GIRK thallium flux, primary screen, cell-based, HEK293 alpha2C/GIRK1/2 (AID 624;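 active = fluorescence slope after compound addition differing from the mean of all screened samples at 99.7% confidence, in either direction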;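 note: slope of fluorescence ratio to pre-addition baseline per second over 15 to 24 s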). As to conditions: thallium flux BTC fluorescence, at 10 µM, actives lie on both sides.
Chain of Alpha-2C adrenergic receptor (Homo sapiens) (P18825 whole entry, looked up): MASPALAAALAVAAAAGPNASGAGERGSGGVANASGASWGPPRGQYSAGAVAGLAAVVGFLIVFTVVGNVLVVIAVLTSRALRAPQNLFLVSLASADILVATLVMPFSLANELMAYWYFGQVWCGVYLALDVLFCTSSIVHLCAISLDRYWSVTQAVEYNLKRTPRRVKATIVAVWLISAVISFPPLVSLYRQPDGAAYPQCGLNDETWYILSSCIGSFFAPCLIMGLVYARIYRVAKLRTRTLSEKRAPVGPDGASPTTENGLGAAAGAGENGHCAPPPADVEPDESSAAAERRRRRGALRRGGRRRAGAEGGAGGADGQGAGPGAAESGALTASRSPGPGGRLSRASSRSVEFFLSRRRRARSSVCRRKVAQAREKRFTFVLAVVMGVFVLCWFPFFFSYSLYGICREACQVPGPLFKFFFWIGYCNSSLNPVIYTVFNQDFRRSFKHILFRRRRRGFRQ
Assay [7] is described as follows: inhibitors of larval lipid processing in zebrafish, primary screen, whole organism, PED6 fluorescence, gall bladder and intestine (AID 686).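 Note: larvae 5 to 7 days old with five fish per well; signal comes from phospholipase A2 cleavage of quenched PED6 carried via bile; overnight exposure to compound and PED6 before scoring.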 As to conditions: Zebrafish larvae PED6 lipid processing, fluorescence scoring; screened at 20 µM (by protocol). Put shortly: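 Also added: quenched phospholipase substrate PED6, 100 nM final, ingested by larvae; System: zebrafish larvae, 5-7 d; Quantity: 5 larvae per well; Compound: 20 µM single dose; Schedule: overnight compound and PED6 incubation; Read-out: visual per-well fluorescence inhibition score; Measured by: By-eye fluorescence microscopy; Medium: E3.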

Assay [8] is described as follows: inhibitors of Sendai virus-induced IRF3 signaling, primary screen, TLR/RLR signaling modifier project, cell-based, Sendai virus stimulus, luciferase, 10K MLSCN set (AID 602276;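 active = inhibition at or above 50% at 10 µM; inactive = inhibition below 50%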;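 note: firefly luciferase from ISG56 promoter only with Renilla not read in this screen; 0% = Sendai virus plus DMSO and 100% = medium plus DMSO without virus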). Conditions: HEK293 RL24 IRF3 luciferase reporter, at 10 µM, stronger effect = higher value.
Assay [9] can be described thus: inhibitors of poly I:C-induced TLR3 signaling, primary screen, cell-based, poly I:C stimulus, luciferase, 10K MLSCN set (AID 602277;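 active = inhibition of the reporter signal at or above 50%; inactive = inhibition below 50%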). Conditions: HEK293-TLR3 RL24 IRF3 luciferase reporter, at 10 µM, stronger effect = higher value. (In general: In a reporter assay the amount or activity of a reporter protein is the signal.)

As usually defined, the inhibition is the drop in the measured response relative to a control, in per cent. Consider `Cn1c(=O)[nH]c(=O)c2c1nc(Br)n2CCCSc1nc2ccccc2o1`, for which, in assay [1], the cell count was determined as 588. Further, the inhibition in [1] was -2.9% (inactive); in assay [3] it was -8.4% (inactive); in assay [8] it was 17.2% (inactive); in assay [9], 9.4% (inactive). Also, the inhibition of aggregation in assay [2] is -18.5% (inactive). The results for the nuclei count in assay [2] and in assay [3] were 112% and 100%, respectively. For the same molecule, the fluorescence slope in [4] was -0.352 (inactive). In addition, the NADPH fluorescence slope in [5] was -6.5e-05 (inactive). Also, in [6], the slope was 0.00502 (inactive). Besides, the molecule was classed as inactive in assay [7].

Consider `N#CCC(=O)Nc1ncn(Cc2ccccc2Cl)n1`, for which the cell count in assay [1] came out at 273. The inhibition in assay [1] was -2.5% (inactive); in assay [3], -51.5% (inactive); in assay [8], -5.79% (inactive); in assay [9], 4.42% (inactive). Besides, the inhibition of aggregation in assay [2] was -6% (inactive). For the same molecule, the values for the nuclei count in assay [2] and in [3] were 87.3% and 105%, respectively. In addition, in [4], the fluorescence slope was -0.456 (inactive). Moreover, the NADPH fluorescence slope in assay [5] is 1.5e-06 (inactive). Moreover, the slope in [6] is 0.00405 (inactive). The call in [7] was inactive.

As to `CN(c1ccccc1C(=O)NCC1CCCO1)S(C)(=O)=O` (configuration not stated), the cell count in [1] amounted to 314. The inhibition in assay [1] was 3.8% (inactive); in assay [3] it was -12.5% (inactive); in assay [8], 15.7% (inactive); in assay [9] it was 14.6% (inactive). The inhibition of aggregation in assay [2] was 4.6% (inactive). The nuclei count in assay [2] was 94.8%; in assay [3] it was 93.8%. Moreover, the fluorescence slope in assay [4] was -0.444 (inactive). In addition, the NADPH fluorescence slope in assay [5] is -3.7e-05 (inactive). Further, the slope in assay [6] is 0.00536 (inactive). For the same molecule, in assay [7], the call was inactive.

With `CN(C)C(CNC(=O)Nc1cccc(Cl)c1)c1cccnc1` (configuration not stated), the cell count in [1] was 298. The inhibition in assay [1] is -5.5% (inactive); in assay [3] it was -40.7% (inactive); in [8] it was 18.9% (inactive); in assay [9], 26.3% (inactive). Also, in assay [2], the inhibition of aggregation is 1.1% (inactive). Moreover, the results for the nuclei count in assay [2] and in [3] were 67.5% and 115%, respectively. The fluorescence slope in assay [4] was -0.427 (inactive). Further, the NADPH fluorescence slope in [5] is -5.1e-06 (inactive). In addition, in assay [6], the slope is 0.00889 (active). Also, in assay [7], the outcome was inactive.

For the molecule `CCC(=O)Nc1cc(Cl)ccc1N1CCN(C(=O)CC)CC1`, the cell count in assay [1] was determined as 376. Further, the inhibition in assay [1] is 2.1% (inactive); in [3] it was -17.9% (inactive); in assay [8], 18.6% (inactive); in assay [9], 16.6% (inactive). In addition, the inhibition of aggregation in assay [2] is 16.1% (inactive). In addition, the nuclei count in assay [2] worked out at 102%; in assay [3], 90.8%. In assay [4], the fluorescence slope was -0.465 (inactive). The NADPH fluorescence slope in assay [5] was -1.2e-05 (inactive). Also, the slope in [6] was 0.00532 (inactive). Besides, the call in assay [7] was inactive.

Consider `O=S1(=O)CCN2C(=N1)SC1=C2CCN(Cc2ccccc2)C1`, for which the cell count in [1] turned out to be 514. Also, the inhibition in assay [1] is -3% (inactive); in assay [3] it was -42.3% (inactive); in assay [8], 17% (inactive); in [9] it was 13.7% (inactive). Moreover, the inhibition of aggregation in assay [2] was -3.2% (inactive). The figures for the nuclei count in assay [2] and in assay [3] were 91.4% and 144%, respectively. The fluorescence slope in [4] was -0.434 (inactive). In addition, in assay [5], the NADPH fluorescence slope is -1e-05 (inactive). Further, in [6], the slope is 0.00453 (inactive). The call in assay [7] was inactive.

Regarding `COC(=O)c1cccc(NC(=O)CN2CCN(Cc3ccccc3)CC2)c1`, in assay [1], the cell count was 382. Moreover, the inhibition in assay [1] was -6.1% (inactive); in [3] it was -28.9% (inactive); in assay [8], 12.8% (inactive); in assay [9] it was 14.9% (inactive). Further, the inhibition of aggregation in assay [2] is -15.3% (inactive). The nuclei count in assay [2] is 124%; in [3], 121%. Also, in assay [4], the fluorescence slope was -0.372 (inactive). Further, the NADPH fluorescence slope in assay [5] is -9.8e-07 (inactive). For the same molecule, the slope in assay [6] was 0.0056 (inactive). Besides, the outcome in assay [7] was inactive.

Take `CCOCC(O)CS(=O)Cc1ccccc1` (configuration not stated): in assay [1], the cell count stood at 343. Also, the inhibition in [1] is -7.4% (inactive); in assay [3], -38.6% (inactive); in [8] it was 8.68% (inactive); in assay [9], 14.1% (inactive). In addition, the inhibition of aggregation in assay [2] is 4.7% (inactive). Further, the nuclei count in [2] turned out to be 99.4%; in assay [3], 126%. The fluorescence slope in assay [4] was -0.358 (inactive). Also, the NADPH fluorescence slope in assay [5] was -6.9e-05 (inactive). For the same molecule, the slope in assay [6] is 0.00589 (inactive). Further, the result in assay [7] was inactive.

For the molecule `O=C(Nc1ccc2c(c1)OCO2)N1CCN(c2ncccn2)CC1`, the cell count in assay [1] is 342. Also, the inhibition in [1] was 10.3% (inactive); in assay [3], -38.9% (inactive); in assay [8], -23.4% (inactive); in assay [9], -41.5% (inactive). Further, the inhibition of aggregation in assay [2] is -5.6% (inactive). The nuclei count in assay [2] amounted to 107%; in [3], 118%. The fluorescence slope in assay [4] is -0.421 (inactive). Further, in assay [5], the NADPH fluorescence slope was -3.9e-06 (inactive). The slope in assay [6] was 0.00535 (inactive). Further, the outcome in [7] was inactive.

For `CC(OC(=O)c1ccco1)C(=O)NCc1cccs1` (configuration not stated), the cell count in assay [1] came to 609. The inhibition in assay [1] was -4.4% (inactive); in [3], -95.9% (inactive); in assay [8], 17.9% (inactive); in assay [9], 25.3% (inactive). For the same molecule, in assay [2], the inhibition of aggregation was 7.4% (inactive). Further, the nuclei count came out at 83% in [2] and 113% in [3]. Moreover, the fluorescence slope in [4] was -0.444 (inactive). The NADPH fluorescence slope in [5] is -6e-05 (inactive). In [6], the slope is 0.00449 (inactive). In [7], the outcome was inactive.

Consider `CCOC(=O)C1CCN(CC(=O)c2c(C)[nH]c3ccccc23)CC1`, for which the cell count in [1] came to 669. In addition, the inhibition is 3.9% (inactive) in assay [1], 11.6% (inactive) in [3], -3.58% (inactive) in assay [8] and 15.2% (inactive) in assay [9]. The inhibition of aggregation in assay [2] was -5.8% (inactive). Besides, the nuclei count in assay [2] came out at 99.6%; in assay [3], 102%. For the same molecule, the fluorescence slope in assay [4] was -0.421 (inactive). Further, in [5], the NADPH fluorescence slope was -1.5e-05 (inactive). The slope in assay [6] was 0.00551 (inactive). Besides, in assay [7], the molecule was classed as inactive.
